Laboratory results published in ChEMBL document CHEMBL3875208, “2-Oxoamides based on dipeptides as selective calcium-independent phospholipase A2 inhibitors” (Bioorg Med Chem, 2017).

Columns and labels:
[1] = system: Phospholipase A2 group VI, Homo sapiens; test: Inhibition of human calcium-independent group-6A iPLA2 using Triton-X-100/PAPC/arachidonyl-1-14C PAPC substrate mixed micelles at 0.091 mole_fraction by modified dole assay relative to control
[2] = molecular target: T1, Cytosolic phospholipase A2 (Homo sapiens) (UniProt P47712); test: Inhibition of human group-4 cPLA2 using Triton-X-100/PAPC/arachidonyl-1-14C PAPC/PIP2 substrate mixed micelles at 0.091 mole_fraction by modified dole assay relative to control
T1 sequence (whole entry): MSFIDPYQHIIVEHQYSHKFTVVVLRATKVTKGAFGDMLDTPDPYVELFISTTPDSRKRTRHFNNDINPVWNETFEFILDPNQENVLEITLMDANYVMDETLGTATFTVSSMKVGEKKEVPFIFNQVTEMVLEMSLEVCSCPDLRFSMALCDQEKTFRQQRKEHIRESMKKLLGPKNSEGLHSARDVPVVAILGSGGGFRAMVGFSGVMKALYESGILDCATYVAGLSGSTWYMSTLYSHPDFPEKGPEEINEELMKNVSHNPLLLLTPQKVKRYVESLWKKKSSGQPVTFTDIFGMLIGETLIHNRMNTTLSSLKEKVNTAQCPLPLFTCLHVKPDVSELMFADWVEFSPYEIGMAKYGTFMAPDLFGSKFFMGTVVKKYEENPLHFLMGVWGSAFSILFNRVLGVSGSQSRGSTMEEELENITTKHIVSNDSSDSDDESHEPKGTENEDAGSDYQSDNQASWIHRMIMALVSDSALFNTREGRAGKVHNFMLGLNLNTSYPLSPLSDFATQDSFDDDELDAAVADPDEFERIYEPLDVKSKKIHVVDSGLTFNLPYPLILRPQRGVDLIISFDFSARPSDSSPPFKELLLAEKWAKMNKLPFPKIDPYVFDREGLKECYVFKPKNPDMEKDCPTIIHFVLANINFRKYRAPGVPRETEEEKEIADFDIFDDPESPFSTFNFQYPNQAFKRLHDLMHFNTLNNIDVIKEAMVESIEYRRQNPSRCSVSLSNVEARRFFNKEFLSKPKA
Method in brief: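 Buffer was 100 mM HEPES pH 7.5 with 90 μM CaCl2, 2 mM DTT and 0.1 mg/ml BSA. Activity was read by modified Dole assay with inhibitor at 0.091 mole fraction, added from a 5 mM DMSO stock, and expressed as percent inhibition.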

[3] = molecular target: T2, Phospholipase A2 group V (Homo sapiens) (UniProt P39877); test: Inhibition of human group-5 sPLA2 using Triton-X-100/PAPC/arachidonyl-1-14C PAPC substrate mixed micelles at 0.091 mole_fraction by modified dole assay relative to control
T2 sequence (whole entry): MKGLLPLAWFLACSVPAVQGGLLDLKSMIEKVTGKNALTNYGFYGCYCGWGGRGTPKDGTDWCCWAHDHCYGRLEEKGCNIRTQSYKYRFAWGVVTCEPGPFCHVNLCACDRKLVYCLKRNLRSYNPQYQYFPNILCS

[4] = molecular target: T2, Phospholipase A2 group V (Homo sapiens); test: Inhibition of human calcium-independent group-5 sPLA2 using Triton-X-100/PAPC/arachidonyl-1-14C PAPC substrate mixed micelles at 0.091 mole_fraction by modified dole assay relative to control; details: in the assay text read “group-5 sPLA2” for “calcium-independent group-5 sPLA2”
Method in brief: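 Human GV sPLA2 activity was measured by modified Dole assay. Inhibitor was added from a 5 mM DMSO stock to give 0.091 mole fraction in substrate, and percent inhibition was recorded.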

[5] = system: Phospholipase A2 group VI, Homo sapiens; test: Inhibition of human calcium-independent group-6A iPLA2 using Triton-X-100/PAPC/arachidonyl-1-14C PAPC substrate mixed micelles by modified dole assay
Homo sapiens = species: Homo sapiens; test: Selectivity ratio of XI50 for human group-4 cPLA2 to XI50 for human calcium-independent group-6A iPLA2
[6] = system: Phospholipase A2 group VI, Homo sapiens; test: Inhibition of human calcium-independent group-6A iPLA2 using substrate mixed micelles at 0.091 mole_fraction by modified dole assay relative to control

Structure (SMILES) | inhibition [1] | inhibition [2] | inhibition [3] | inhibition [4] | XI50 (mole fraction) [5] | Selectivity ratio (Homo sapiens) | XI50 (mole fraction) [6]
CCCC[C@@H](COCC(=O)OC(C)(C)C)NC(=O)C(=O)CCCCc1ccc(OC)cc1 | 93.6% | – | – | – | – | – | –
CCCC[C@H](NC(=O)C(=O)CCCCc1ccccc1)C(=O)NCC(=O)O | < 25% | < 25% | < 25% | – | – | – | –
CCCC[C@H](NC(=O)C(=O)CCCCc1ccc(OC)cc1)C(N)=O | 66.2% | 29.3% | – | 31.1% | – | – | –
COc1ccc(CCCCC(=O)C(=O)N[C@@H](CC(C)C)C(=O)NCC(=O)OC(C)(C)C)cc1 | > 95% | 51.6% | – | 40.8% | 0.024 | – | –
CCCC[C@H](NC(=O)C(=O)CCCCc1ccc(OC)cc1)C(=O)NCCCC(=O)OC(C)(C)C | > 95% | 52.6% | – | 44.8% | 0.007 | 13 | –
CCCC[C@H](NC(=O)C(=O)CCCCc1ccc(OC)cc1)C(=O)NCCCCC(=O)OC(C)(C)C | 90.1% | 64.5% | 56.3% | – | – | – | –
CCCC[C@H](NC(=O)C(=O)CCCCc1ccc2ccccc2c1)C(=O)NCC(=O)OC(C)(C)C | 89.1% | 57.5% | – | 44.8% | – | – | –
CCCCC/C=C\C/C=C\C/C=C\C/C=C\CCCC(=O)C(F)(F)F | – | – | – | – | – | – | 0.028
CCCC[C@H](NC(=O)C(=O)CCCCc1ccccc1)C(=O)NCC(=O)OC(C)(C)C | 91.1% | 46.9% | – | 43.4% | – | – | –
CC[C@H](C)[C@H](NC(=O)C(=O)CCCCc1ccc(OC)cc1)C(=O)NCC(=O)OC(C)(C)C | 81.8% | 57.3% | – | 48.2% | – | – | –
CCCC[C@H](NC(=O)C(=O)CCCCc1ccc(OC)cc1)C(=O)NCCC(=O)OC(C)(C)C | 83.1% | 37.8% | 32.5% | – | – | – | –
CCCC[C@H](NC(=O)C(=O)CCCCc1ccc2ccccc2c1)C(=O)NCC(=O)O | < 25% | 43.1% | < 25% | – | – | – | –
CCCC[C@H](NC(=O)C(=O)CCCCc1ccc(OC)cc1)C(=O)N[C@@H](C)C(=O)OC(C)(C)C | 87.5% | 57.4% | – | 46.6% | – | – | –
CCCC[C@H](NC(=O)C(=O)CCCCc1ccc(OC)cc1)C(=O)NCC(=O)OCc1ccccc1 | > 95% | 52.3% | < 25% | – | 0.026 | – | –
CCCC[C@H](NC(=O)C(=O)CCCCc1ccc(OC)cc1)C(=O)NCC(=O)OC(C)(C)C | > 95% | 40.2% | 45.3% | – | 0.012 | – | –
CCCC[C@@H](NC(=O)C(=O)CCCCc1ccc(OC)cc1)C(=O)NCC(=O)OC(C)(C)C | > 95% | 68% | – | 39.3% | 0.04 | – | –
CCCC[C@@H](COCC(=O)OC(C)(C)C)NC(=O)C(=O)CCCCc1ccccc1 | 76% | 82.3% | 57.5% | – | – | – | –
CCCC[C@H](NC(=O)C(=O)CCCCc1ccc(OC)cc1)C(=O)NCCCC(=O)OCc1ccccc1 | 78.3% | 47.9% | – | 27.7% | – | – | –
CCCC[C@H](NC(=O)C(=O)CCCCc1ccc(OC)cc1)C(=O)NCC(=O)NCC(=O)OC(C)(C)C | 66.5% | 27.1% | < 25% | – | – | – | –
COc1ccc(CCCCC(=O)C(=O)N[C@H](C(=O)NCC(=O)OC(C)(C)C)C(C)C)cc1 | 85.7% | 35.4% | – | 47.1% | – | – | –
CCCC[C@@H](COCC(=O)O)NC(=O)C(=O)CCCCc1ccc(OC)cc1 | < 25% | – | – | – | – | – | –
CCCC[C@H](NC(=O)C(=O)CCCCc1ccc(OC)cc1)C(=O)N[C@H](C)C(=O)OC(C)(C)C | 87.1% | 73.4% | – | 49.9% | – | – | –
CCCC[C@H](NC(=O)C(=O)CCCCc1ccc2ccccc2c1)C(=O)NCC(=O)OCC | 77.1% | 70.5% | 54.4% | – | – | – | –
COc1ccc(CCCCC(=O)C(=O)N[C@@H](CC(C)C)C(=O)NCCCC(=O)OC(C)(C)C)cc1 | 92.8% | 58% | < 25% | – | – | – | –
CCCC[C@@H](COCC(=O)OC(C)(C)C)NC(=O)C(=O)CCCCc1ccc2ccccc2c1 | 88.4% | 85.5% | – | 63.9% | – | – | –
CCCC[C@@H](COCC(=O)OCC)NC(=O)C(=O)CCCCc1ccc(OC)cc1 | 75.2% | – | – | – | – | – | –
CCCC[C@H](NC(=O)C(=O)CCCCc1ccc(OC)cc1)C(=O)OC(C)(C)C | 60% | 85.7% | – | 60.6% | – | – | –
